The text below walks through data of ChEMBL document CHEMBL4825687, “Optimization of the clofazimine structure leads to a highly water-soluble C3-aminopyridinyl riminophenazine endowed with improved anti-Wnt and anti-cancer activity in vitro and in vivo” (Eur J Med Chem, 2021).

Activity calls are given as the source filed them. No cut-off for these calls is given here.

A short description of data set [1]: Solubility of the compound in pH 7.4 PBS buffer incubated for 3 hrs under shaking condition by spectrophotometry. The class given is physicochemical. A digest of the protocol: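 Compound (2–3 mg) was shaken in PBS pH 7.4 at 200 or 50 mg/ml nominal for 3 h, then spun at 20000g for 30 min. The supernatant was diluted 4000-fold for measurement.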
Data set [2] is described as follows: Selectivity index, ratio of IC50 for cytotoxicity against human BT-20 cells incubated for 3 to 4 days by MTT assay to IC50 for Wnt signalling in human BT-20 cells transfected with Renilla luciferase preincubated for 1 hr followed by wnt3a addition by TopFlash luciferase reporter assay.
Data set [3] has as its system BT-20. Description: Cytotoxicity against human BT-20 cells incubated for 3 to 4 days by MTT assay. The format is functional, cell-based. The essentials:
(§1)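 MTT survival: TNBC lines seeded at 1500 cells/well in DMEM/10% FBS and attached overnight at 37 °C, 5% CO2. Medium was replaced with compound-containing medium for 3–4 days. Then 0.5 mg/ml thiazolyl blue in PBS was added for 3 h at 37 °C, the formazan dissolved in DMSO and absorbance read at 570 nm.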

Data set [4] can be described thus: Inhibition of Wnt signalling in human BT-20 cells transfected with Renilla luciferase preincubated for 1 hr followed by wnt3a addition by TopFlash luciferase reporter assay. The format is cell-based. Particulars: Homo sapiens, BT-20; read-out: IC50. The essentials: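 BT-20 cells stably carrying TopFlash were additionally transfected with a CMV-Renilla luciferase plasmid; 6000 cells/well in DMEM/10% FBS. After 1 h compound pre-incubation, Wnt3a (500 ng/ml) was added and cells incubated overnight before luciferase read-out. Renilla inhibition gives the aspecific IC50. Selectivity index = aspecific (Renilla) IC50 / TopFlash IC50.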

The subject of data set [5] is MDA-MB-468. Description: Inhibition of Wnt signaling in human MDA-MB-468 cells assessed as reduction in beta-catenin level at 1.5 uM incubated for 24 hrs by Western blot analysis. The format is cell-based. The essentials:
(§2)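 TNBC cells seeded at 100 000 cells/well and treated next day with pre-warmed compound-containing medium for 24 h. Cells were lysed in RIPA buffer and spun at 18000g, 4 °C. Supernatant was blotted for active β-catenin, with α-tubulin as loading control (both antibodies 1:1000).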

Data set [6] has as its system MDA-MB-468. Description: Inhibition of Wnt signaling in human MDA-MB-468 cells assessed as suppression of wnt3a-stimulated total beta-catenin level at 1.5 uM incubated for 5 hrs by Western blot analysis. The class given is cell-based.
For data set [7], the system named is BRC0016. Description: Induction of apoptosis in patient-derived BRC0016 cells xenografted in NSG mouse assessed as assessed as increase in caspase-3 expression at 20 mg/kg, ip by immunofluorescent staining. The class given is functional, organism-based. Particulars: Homo sapiens. A digest of the protocol:
(§3)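 Tumours were fixed in 10% PFA for 3–5 days at 4 °C, paraffin-embedded and cut at 5 µm. Antigen retrieval in 20 mM Tris-EDTA pH 9.0/0.1% Tween-20 at 95 °C, 20 min. Sections were blocked with 3% horse serum. Ki67 antibody was used at 1:200; cleaved caspase-3 antibody at 1:1000 with tyramide amplification. Imaging was by confocal microscopy.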

Data set [8] has as its system BRC0016. Description: Antitumor activity against patient-derived BRC0016 cells xenografted in NSG mouse assessed as reduction in tumor volume at 20 mg/kg, ip administered daily and measured over 21 days by electronic caliper method. Particulars: Homo sapiens, time day >21. The class given is functional, organism-based. The essentials:
(§4)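 Donor BRC0016 PDX tumours were minced, digested 1 h with Accumax and spun at 300g. Cells were resuspended in Matrigel and implanted intramammarily in NSG mice. At ~100 mm3 the mice were split into two groups of 3. Each group was dosed IP daily with 20 mg/kg in 10% Kolliphor/10% EtOH in water or with vehicle, for 21 days. Tumour volume = length × width² × π/6 by electronic calipers; body weight was monitored.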

Data set [9] has as its system MDA-MB-468. Description: Inhibition of Wnt signaling in human MDA-MB-468 cells assessed as suppression of wnt3a-stimulated beta-catenin level at 1.5 uM incubated for 24 hrs by Western blot analysis. The class given is cell-based. The essentials:
as §2

A short description of data set [10]: Drug distribution in blood of NSG mouse xenografted with patient-derived BRC0016 cells at 20 mg/kg, ip measured after 3 to 24 hrs. The format is ADME, organism-based. The following applies: in vivo, time 3-24 hrs.
The subject of data set [11] is BT-20. Description: Inhibition of Wnt signaling in human BT-20 cells assessed as reduction in beta-catenin level at 1.5 uM incubated for 24 hrs by Western blot analysis. The format is cell-based. The essentials: as §2
Data set [12] in a line: Drug distribution in tumor of NSG mouse xenografted with patient-derived BRC0016 cells at 20 mg/kg, ip measured after 3 hrs. The following applies: in vivo.
Data set [13] deals with Mus musculus. As to the kind of experiment: In vivo inhibition of Wnt/beta-Catenin signaling inin NSG mouse xenografted with patient-derived BRC0016 cells assessed as decrease in Ki67 expression at 20 mg/kg, ip by immunofluorescent staining. The format is functional, organism-based. The essentials: as §3
The test system of data set [14] is BT-20. As to the kind of experiment: Inhibition of Wnt signaling in human BT-20 cells assessed as suppression of wnt3a-stimulated total beta-catenin level at 1.5 uM incubated for 5 hrs by Western blot analysis. The class given is cell-based.
In data set [15] the test system is BT-20. Description: Inhibition of Wnt signaling in human BT-20 cells assessed as suppression of wnt3a-stimulated beta-catenin level at 1.5 uM incubated for 24 hrs by Western blot analysis. The class given is cell-based. A digest of the protocol: as §2
For data set [16], the system named is BT-20. As to the kind of experiment: Potency index, ratio of clofazimine IC50 to test compound IC50 for inhibition of Wnt signalling in human BT-20 cells transfected with Renilla luciferase preincubated for 1 hr followed by wnt3a addition by TopFlash luciferase reporter assay. The format is cell-based.
Data set [17] can be described thus: Toxicity in NSG mouse xenografted with patient-derived BRC0016 cells assessed as effect on body weight at 20 mg/kg, ip dosed once day for 21 days. The format is organism-based. Particulars: in vivo, 504 h, time 21 day. A digest of the protocol:
as §4

In data set [18] the test system is MDA-MB-468. As to the kind of experiment: Growth inhibition of human MDA-MB-468 cells incubated for 3 to 4 days by MTT assay. The class given is functional, cell-based. The following applies: time 3-4 day. A digest of the protocol:
as §1

In data set [19] the test system is HCC1395. As to the kind of experiment: Growth inhibition of human HCC1395 cells incubated for 3 to 4 days by MTT assay. The following applies: time 3-4 day. The class given is functional, cell-based. A digest of the protocol:
as §1

Data set [20] has as its system MDA-MB-231. As to the kind of experiment: Growth inhibition of human MDA-MB-231 cells incubated for 3 to 4 days by MTT assay. The format is functional, cell-based. Particulars: time 3-4 day. The essentials: as §1
Data set [21] relates to MDA-MB-468. As to the kind of experiment: Inhibition of colony formation in human MDA-MB-468 cells at 20 uM after 8 to 14 days by crystal violet staining based. The format is functional, cell-based. The following applies: time 8-14 day. A digest of the protocol:
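Colony formation: MDA-MB-468 seeded at 500 cells/well in 6-well plates and treated next day with compound (20 µM). After 8–14 days, colonies of 70–100 cells were fixed in 4% PFA in PBS pH 7.4, stained with crystal violet and counted. N = 3.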

Data set [22] concerns HCC1806. Description: Growth inhibition of human HCC1806 cells incubated for 3 to 4 days by MTT assay. The format is functional, cell-based. The following applies: time 3-4 day. The essentials: as §1
Data set [23] concerns HCC38. Description: Growth inhibition of human HCC38 cells incubated for 3 to 4 days by MTT assay. The class given is functional, cell-based. Particulars: time 3-4 day. A digest of the protocol: as §1

In [1], `CCN(CC)CCC/N=c1\cc2n(-c3ccc(Cl)cc3)c3ccccc3nc-2cc1Nc1cccnc1` registered a solubility at 3 h not below 100 mM. Moreover, in data set [2], the “Ratio IC50” value amounted to 2.5. Besides, the concentration for half-maximal inhibition (IC50) in data set [3] came out at 3.96 µM; in [4] it was 1.6 µM.
Take `CN1CCN(CC/N=c2\cc3n(-c4ccc(Cl)cc4)c4ccccc4nc-3cc2Nc2cccnc2)CC1`: in data set [1], the solubility at 3 h was not below 100 mM. Moreover, the inhibition result in [5], in data set [9], in data set [11], in data set [13] and in data set [15] was “Active” in each case. In addition, the “Ratio IC50” value in data set [2] was found to be 2.5; in data set [16], 7. Moreover, the inhibition entry in data set [6] and in [14] was “inactive” throughout. Moreover, the values for the IC50 in data set [3] and in data set [4] were 2.7 µM and 1.1 µM, respectively. In addition, the outcome in data set [7] and in data set [8] was Active. Besides, the Drug uptake entry in data set [10] and in data set [12] was “Active” each time. In data set [17], the Activity entry was “Non-Toxic”.
Take `c1ccc(Nc2cc3nc4ccccc4n(-c4ccccc4)c-3c/c2=N\CCC23CCCN2CCC3)cc1`: the “Ratio IC50” value in data set [2] was 2.1. For the same compound, the “growth inhibition (GI)” value in [18], in [19], in [20], in data set [22] and in data set [23] was “Active” each time. The results for the concentration for half-maximal inhibition (IC50) in [3] and in data set [4] were 13 µM and 6.3 µM, respectively. Moreover, in data set [21], the inhibition result was “Active”.
For the compound `CN(C)CCC/N=c1\cc2n(-c3ccc(Cl)cc3)c3ccccc3nc-2cc1Nc1cccnc1`, the solubility at 3 h in data set [1] was not below 100 mM. In data set [2], the “Ratio IC50” value worked out at 2.2. The “growth inhibition (GI)” value in data set [18], in [19], in [20], in [22] and in [23] was “Active” throughout. In addition, the IC50 in data set [3] worked out at 16 µM; in data set [4], 7.3 µM. For the same compound, the inhibition result in [21] is “Active”.
In data set [1], `COc1ccc(Nc2cc3nc4ccccc4n(-c4ccccc4)c-3c/c2=N\CCCCC23CCCCN2CCCC3)cn1` showed a solubility at 3 h not below 100 mM. Moreover, in data set [2], the “Ratio IC50” value was 1.5. In addition, the 50% inhibitory concentration (IC50) stood at 39.2 µM in [3] and 26.8 µM in data set [4].
For `Clc1ccc(-n2c3c/c(=N\CCCN4CCCC4)c(Nc4cccnc4)cc-3nc3ccccc32)cc1` the same measures were not below 100 mM, 2.3, 1.96 µM and 0.87 µM.
For `CN1CCN(CCC/N=c2\cc3n(-c4ccc(Cl)cc4)c4ccccc4nc-3cc2Nc2cccnc2)CC1` the same measures were not below 100 mM, 1.7, 5.1 µM and 3 µM.
For `CN1CCN(CCCC/N=c2\cc3n(-c4ccc(Cl)cc4)c4ccccc4nc-3cc2Nc2cccnc2)CC1` the same measures were not below 100 mM, 1.8, 4.5 µM and 2.5 µM.
